For series [1], the target named is Glycogen synthase kinase-3 beta (Homo sapiens, UniProt P49841). The series is described as follows: Inhibition of GSK3-beta.
Series [2] is described as follows: Solubility at pH 7.4. The note with it: buffer. It counts as physicochemical.
Series [3] can be described thus: Oral bioavailability in ovariectomized rat at 10 mg/kg. It counts as ADME, organism-based. The note with it: female, in vivo. In short, it runs like this:
(§1)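 Single oral dose given to ovariectomized rats at 10 mg/kg in 2% MC/0.5% T80 vehicle. Plasma drug concentration was followed over time, and PK parameters were derived from the concentration-time curve.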

Series [4] is described as follows: Plasma clearance in ovariectomized rat at 2 mg/kg, iv. In kind it is ADME, organism-based. Further details: dose 2 mg/kg, route intravenous. The note with it: female. An outline of the steps:
(§2)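 Ovariectomized rats received a single intravenous dose of 2.0 mg/kg in DMSO vehicle. Plasma drug concentration-time curves gave the PK parameters.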

In series [5] the test system is Rattus norvegicus. Kind of series: Increase in trabecular bone formation rate in ovariectomized rat measured at 0.3 mg/kg, po once daily after 28 days. The note with it: Trabecula. Further details: dose 0.3 mg/kg. In kind it is functional, organism-based. In short, it runs like this: (§3)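 Ovariectomized rats dosed orally once daily for 28 days at four dose levels; vehicle 0.5% methylcellulose/2% Tween-80. Trabecular bone formation rate in the tibia determined at end of in-life phase. Positive control hPTH given sc.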

Series [6] is described as follows: Half life in ovariectomized rat plasma at 10 mg/kg, po. The following applies: female. In kind it is ADME, organism-based. Further details: dose 10 mg/kg, route oral. In short, it runs like this:
as §1

The nature of series [7]: Metabolic stability in rat liver microsomes assessed as half life at 1 uM. It counts as ADME, Microsome. (Liver microsomes are a subcellular fraction often used to study metabolism.)
A short description of series [8]: Membrane permeability by PAMPA. In kind it is ADME. The following applies: read-out: permeability. (PAMPA measures passive passage across an artificial lipid membrane.)
The species entered for series [9] is Mus musculus. Kind of series: Increase in trabecular bone formation rate in wild type mouse measured after 7 days. The following applies: Trabecula. In kind it is functional, organism-based.
A short description of series [10]: Volume of distribution at steady state in ovariectomized rat at 2 mg/kg, iv. It counts as ADME, organism-based. Further details: dose 2 mg/kg, route intravenous. The following applies: female, in vivo, read-out: Vdss. An outline of the steps: as §2
Series [11] in a line: AUC (0 to infinity) in ovariectomized rat at 10 mg/kg, po. In kind it is ADME, organism-based. The following applies: female, plasma. Further details: time infinity, dose 10 mg/kg, route oral. In short, it runs like this: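 Single oral dose in ovariectomized rats, vehicle 2% MC/0.5% Tween-80. Plasma drug concentration followed over time; AUC0-∞ taken from the plasma concentration-time curve.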

The nature of series [12]: Cmax in ovariectomized rat at 10 mg/kg, po. It counts as ADME, organism-based. On the set-up: dose 10 mg/kg, route oral. The note with it: female, in vivo. An outline of the steps:
as §1

Series [13] in a line: Tmax in ovariectomized rat at 10 mg/kg, po. It counts as ADME, organism-based. On the set-up: dose 10 mg/kg, route oral. The following applies: female, in vivo. In short, it runs like this: as §1
The species entered for series [14] is Mus musculus. The series is described as follows: Increase in trabecular bone formation rate in Dkk1 knockout mouse measured after 7 days. It counts as functional, organism-based. The note with it: Trabecula.
In series [15] the test system is Rattus norvegicus. Kind of series: Increase in trabecular bone formation rate in once daily po dosed ovariectomized rat measured after 28 days. It counts as functional, organism-based. The following applies: Trabecula. In short, it runs like this: as §3
Series [16] is described as follows: AUC (0 to infinity) in ovariectomized rat at 2 mg/kg, iv. In kind it is ADME, organism-based. On the set-up: time infinity, dose 2 mg/kg, route intravenous. The note with it: female, plasma. An outline of the steps:
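Single intravenous dose in ovariectomized rats, vehicle DMSO. Plasma drug concentration followed over time; AUC0-∞ taken from the plasma concentration-time curve.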

The nature of series [17]: Half life in ovariectomized rat plasma at 2 mg/kg, iv. It counts as ADME, organism-based. On the set-up: dose 2 mg/kg, route intravenous. The note with it: female. An outline of the steps: as §2

pIC50: −log10 of the molar value. Converted amounts (≈) assume the structure as drawn. The source made the active and inactive calls. The calls are words filed in the database; no cut-off is given here.

We go through six compounds from ChEMBL document CHEMBL1156130, “(1-(4-(Naphthalen-2-yl)pyrimidin-2-yl)piperidin-4-yl)methanamine: a wingless beta-catenin agonist that increases bone formation rate” (J Med Chem, 2009).

Sequence of Glycogen synthase kinase-3 beta (P49841 whole entry): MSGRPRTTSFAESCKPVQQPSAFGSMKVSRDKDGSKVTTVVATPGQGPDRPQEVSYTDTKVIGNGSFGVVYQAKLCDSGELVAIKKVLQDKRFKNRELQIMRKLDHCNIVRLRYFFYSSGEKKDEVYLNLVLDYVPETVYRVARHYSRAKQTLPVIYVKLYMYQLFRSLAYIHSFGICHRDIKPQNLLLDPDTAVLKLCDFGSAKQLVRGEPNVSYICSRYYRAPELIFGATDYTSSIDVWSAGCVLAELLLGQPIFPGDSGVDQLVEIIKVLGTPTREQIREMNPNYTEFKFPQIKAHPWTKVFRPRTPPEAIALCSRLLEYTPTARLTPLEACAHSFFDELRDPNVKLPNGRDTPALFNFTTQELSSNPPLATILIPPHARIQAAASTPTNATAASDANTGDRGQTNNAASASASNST

In general, pIC50 refers to the IC50 on a negative log10 scale, so that one unit is a factor of ten. In general, solubility refers to how much of the substance goes into solution per volume. On to `Cc1ccc(-c2ccnc(N(C)c3ccc(S(N)(=O)=O)cc3)n2)s1`, for which the pIC50 in series [1] is 4.19. This compound also yielded a solubility in series [2] of 15 µg/mL (≈ 41.6 µM).
The corresponding values for `Cc1ccc(-c2ccnc(Nc3ccc(S(N)(=O)=O)cc3)n2)s1` are 6.70 and 8 µg/mL (≈ 23.1 µM).
Taken in the same sequence, the figures for `NC1CCN(c2nccc(-c3ccc4ccccc4c3)n2)CC1` were < 4.30 and > 100 µg/mL.
One may read the bioavailability as dose-corrected exposure relative to a reference, in per cent. By clearance is commonly meant a measure of how efficiently the substance is removed, as volume per time. Low values mean inefficient removal, high ones efficient removal. As a reminder, the half-life is how long it takes for the measured level to halve. The term AUC(0-inf) denotes total exposure, with the tail of the curve extrapolated. A high value points to high exposure. What is called Cmax is the maximum level reached in the sampled fluid or tissue. For orientation: Tmax means the time from dosing to the highest level. In the case of `NCC1CCN(c2nccc(-c3ccc4ccccc4c3)n2)CC1`, in [3], the bioavailability was 78%. Further, the clearance in series [4] was found to be 32 mL/min/kg. For the same compound, the outcome with Rattus norvegicus [5] and in the series filed under Mus musculus [9] was Active. Also, the pIC50 in series [1] was < 4.00. For the same compound, the half-life in series [6] was 5.6 h; in [17] it was 8.2 h. The half-life at 1 µM in [7] is > 0.5 h. In addition, the Papp in [8] came to 5.9 ×10⁻⁶ cm/s. In addition, the Vd in series [10] came out at 22 L/kg. Also, the AUC(0-inf) in series [11] stood at 3990 ng·h/mL; in [16] it was 1030 ng·h/mL. In series [12], this compound showed a Cmax of 277 ng/mL. Moreover, the Tmax in series [13] came to 4.7 h. In the series listed under Mus musculus [14], the outcome was inactive. Further, the Activity entry with Rattus norvegicus [15] is “Dose-dependent effect”. In addition, the solubility in series [2] is 65 µg/mL (≈ 204 µM).
With `CC(=O)NCC1CCN(c2nccc(-c3ccc4ccccc4c3)n2)CC1`, in series [1], the negative-log IC50 (pIC50) was < 5.00. Further, the solubility in series [2] worked out at 1 µg/mL (≈ 2.77 µM).
Turning to `NS(=O)(=O)c1ccc(Nc2nccc(-c3ccc4ccccc4c3)n2)cc1`, the pIC50 in series [1] was 6.51. In addition, the solubility in series [2] is < 0.1 µg/mL.
